Assay outcomes as filed in PubChem BioAssay.
proCasp3 act = activators of human procaspase-3. P42574. recombinant procaspase-3 D3A, Ac-DEVD-pNA absorbance 405 nm. activation, % at 8.5 µM. hit rate 0.11% among 330,000;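 active = activation above the mean of all tested compounds plus 3 SD, cut at about 21% in these data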;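 also: 0% = DMSO alone and 100% = DMSO wells spiked with extra 5 µM PC-3 D3A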
Target sequence (P42574 whole entry D9A/D28A/D175A): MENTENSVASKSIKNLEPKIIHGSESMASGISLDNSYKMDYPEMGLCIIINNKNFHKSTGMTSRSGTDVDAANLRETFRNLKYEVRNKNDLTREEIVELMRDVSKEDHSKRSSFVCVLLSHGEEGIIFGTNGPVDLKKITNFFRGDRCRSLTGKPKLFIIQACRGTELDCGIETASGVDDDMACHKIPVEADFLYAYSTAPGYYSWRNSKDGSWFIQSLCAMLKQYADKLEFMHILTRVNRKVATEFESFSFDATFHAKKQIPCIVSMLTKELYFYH
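Technique: 405 nm absorbance of p-nitroaniline, reads at 0 and 120 min; Test system: Procaspase-3 D3A mutant; Incubation: 1 h enzyme-compound preincubation, then 2 h substrate reaction, 25 °C; Repeats: singlicate, each compound tested once; Benchmarks: low control DMSO wells, high control DMSO plus 5 µM PC-3 D3A.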
pCIP destab = p/CIP protein destabilization; F442A p/CIP-EGFP cells, EGFP fluorescence, 16 h; decrease of EGFP signal, % at 10 µM; hit rate 0.01% among 290,000; AID 1984;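 active = EGFP signal decrease of at least 30% at 10 µM or well 3 SD below plate mean, unless failing retest; inactive = the rest, including hits failing retest or dose response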
Hep lipid drop = modulators of hepatic lipid droplet formation; AID 1656; AML12 mouse hepatocytes, oleate lipid droplets, BODIPY imaging; hit rate 0.4% among 240,000; inhibition, % at 6.5 µM;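 active = lipid droplet intensity inhibited by at least 50%, with more than 500 cells counted; inconclusive = wells with under 300 cells, treated as cytotoxic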
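material = mouse AML12 hepatocyte cell line, fixed after treatment | also added = 100 µM oleic acid challenge | doses = compound at 6.5 µM only | schedule = overnight exposure | technique = Image-based BODIPY and DAPI two-channel analysis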
Rce1 inh = inhibitors of yeast Ras-converting enzyme. Q03530. yeast membranes, quenched prenylated peptide cleavage fluorescence. calls only. hit rate 0.27% among 290,000. AID 2563;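 active = fall in fluorescence gain of 50% or more versus controls, with final raw signal at or below 3038400; inconclusive = same 50% fall but final raw signal above 3038400; inactive = fall in fluorescence gain under 50%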;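 also: plate controls were neutral control wells for no effect and wells lacking membranes for full effect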
Target sequence (Q03530 whole entry, looked up): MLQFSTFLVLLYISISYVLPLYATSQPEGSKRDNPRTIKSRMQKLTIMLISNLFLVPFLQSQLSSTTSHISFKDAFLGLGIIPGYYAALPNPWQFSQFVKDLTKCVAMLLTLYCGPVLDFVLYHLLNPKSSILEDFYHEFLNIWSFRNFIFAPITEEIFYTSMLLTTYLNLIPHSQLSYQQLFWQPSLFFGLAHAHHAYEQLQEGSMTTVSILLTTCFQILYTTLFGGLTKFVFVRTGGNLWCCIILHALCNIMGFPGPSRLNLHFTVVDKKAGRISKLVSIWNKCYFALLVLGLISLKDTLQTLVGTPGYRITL
proCasp7 act = counter-screen: procaspase-7 (human) activation; P55210; recombinant procaspase-7, Ac-DEVD-pNA absorbance 405 nm; D23A/D198A/D206A triple mutant, cannot self-cleave; scale: DMSO 0, 5 µM enzyme 100; activation, % at 8.5 µM; hit rate 0.093% among 330,000; AID 463210;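 active = percent activation above the screen-wide mean plus 3 SD, cut at about 25% in these data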
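Assay system: Uncleavable procaspase-7 mutant enzyme | Input: 2 µM procaspase-7 mutant as dispensed | Timing: 1 h compound preincubation, 2 h substrate cleavage, 25 °C | Repeats: One well per compound | Control set: DMSO wells as 0%, DMSO with 5 µM added PC-7 as 100% | Technique: Epi-absorbance of released pNA at 405 nm, two timepoints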
FXN GAA850 act = activators of GAA850 frataxin (FXN) promoter | HEK293 lucGAA850 FXN promoter luciferase reporter, 24 h; percent of 10 µM SAHA response | activation, % at 6 µM | hit rate 0.56% among 360,000 | AID 540364;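 active = activation above the average of all compounds screened plus 3 SD, cutoff fixed separately per campaign, cut at about 7.5% in these data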;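 also: 0% = DMSO wells and 100% = 10 µM SAHA wells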
GAA30 counter = activates GAA30 frataxin promoter, counter-screen for GAA850 activators; hit rate 66% among 1,900; shares compounds with FXN GAA850 act; HEK293 lucGAA30 FXN promoter luciferase, 24 h; DMSO = 0%, 5 µM ipriflavone = 100%; AID 588350; activation, % at 6 µM;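 active = mean activation above the mean of solvent-only control wells plus 3 SD, cut at about 22% in these data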;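 also: counterscreen of GAA850 promoter hits where activity marks nonselective or luminescence artifacts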
FXN GAA850 conf = confirmation of GAA850 frataxin (FXN) promoter activators | shares compounds with FXN GAA850 act | HEK293 lucGAA850 FXN promoter luciferase reporter, 24 h; 100% = activation by SAHA | activation, % at 6 µM | hit rate 86% among 1,900 | AID 588351;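 active = mean activation above a set limit taken from the primary screen, cut at about 8% in these data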;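 also: 0% = DMSO wells and 100% = 10 µM SAHA wells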
Starred values were filed as active, the others as inactive; ! = not active in a repeat. A selection: hits, their analogues and other compounds. The true share with any hit is near 1.2%.

For CC(C)(C)C(=O)N1CCN(c2ccc(NC(=O)c3ccc([N+](=O)[O-])o3)cc2)CC1 the results were proCasp3 act -3.5, pCIP destab -21.2, Hep lipid drop -52.1, Rce1 inh inactive, proCasp7 act 1.4 and FXN GAA850 act 5.3.
CC1(C)CC1C(=O)Nc1ccc([N+](=O)[O-])cc1Br (centres undefined) was read as proCasp3 act 4.6, pCIP destab -3.3, Hep lipid drop -3.8, Rce1 inh inactive, proCasp7 act -5.5, FXN GAA850 act 7.8*, GAA30 counter 17.8 and FXN GAA850 conf 6.9.
`O=C(CS(=O)(=O)c1ccccc1)N1CCc2ccccc21` gave proCasp3 act -4.2, pCIP destab 1.1, Hep lipid drop 0.0, Rce1 inh inactive, proCasp7 act 7.3, FXN GAA850 act 8.5*, GAA30 counter 99.2* and FXN GAA850 conf 30.0*.
`CCS(=O)(=O)N1Cc2ccccc2CC1C(=O)Nc1nc2c(C)cccc2s1` (centres undefined) gave proCasp3 act 4.6, pCIP destab -2.6, Hep lipid drop 47.8, Rce1 inh inactive, proCasp7 act -3.2 and FXN GAA850 act 3.7.
COc1cccc(N2CCN(C(=O)c3cc4c(=O)n(Cc5ccccc5)ccc4nc3C)CC2)c1 was read as proCasp3 act -0.9, pCIP destab -12.2, Hep lipid drop -27.0, Rce1 inh inactive, proCasp7 act 0.1 and FXN GAA850 act -2.9.
Screening N/C(=N\N=C\c1cccc(O)c1)c1nonc1N returned proCasp3 act 4.3, pCIP destab -2.3, Hep lipid drop 16.3, Rce1 inh inactive, proCasp7 act 2.4, FXN GAA850 act 7.9*, GAA30 counter 128.3* and FXN GAA850 conf 20.6*.
For CCc1nc2c(OCc3ccccc3)cccn2c1N(C)C(=O)c1ccc2c(c1)OCO2 the results were FXN GAA850 act 0.9.
`Nc1c2ccccc2nc2ccccc12` gave proCasp3 act -8.4, pCIP destab -3.3, Hep lipid drop -84.6, Rce1 inh inactive, proCasp7 act -8.7, FXN GAA850 act 12.8*!, GAA30 counter -16.4 and FXN GAA850 conf 94.0*.
For O=C(O)C1C(c2ccccc2)c2ccccc2C(O)C1CO (centres undefined) the results were FXN GAA850 act -0.6.
O=C(Nc1ccccc1Cl)c1cc(C2CCCCN2C(=O)c2cccs2)on1 (centres undefined) was read as FXN GAA850 act -0.9.
CCCCNC(=O)c1cnc(Cc2c[nH]c3ccccc23)c(I)c1 was read as FXN GAA850 act -3.1.
`CC(C)C[C@@]12C(=O)N(c3cccc(F)c3)C(=O)N1[C@H](c1ccc(F)cc1)[C@@H]1C(=O)N(C3CCCCC3)C(=O)[C@@H]12` gave proCasp3 act 2.0, Rce1 inh inactive, proCasp7 act -2.2, FXN GAA850 act 11.8*, GAA30 counter 18.4 and FXN GAA850 conf 13.6*.
Cc1cccc(NC(=O)CCc2nnc3ccc(NCc4ccco4)nn23)n1 was read as proCasp3 act -1.9, pCIP destab 12.5, Hep lipid drop -14.3, Rce1 inh inactive, proCasp7 act -10.4 and FXN GAA850 act 1.5.
For N#CC(c1ccccc1)(c1ncc(C(F)(F)F)cc1Cl)N1CCOCC1 (centres undefined) the results were proCasp3 act -4.9, pCIP destab -1.8, Rce1 inh inactive, proCasp7 act -8.6, FXN GAA850 act 11.4*, GAA30 counter 26.0* and FXN GAA850 conf 9.1*.
Screening CC1CCN(c2ncnc3c2cnn3-c2ccccc2)CC1 returned proCasp3 act 9.8, pCIP destab -12.2, Rce1 inh inactive, proCasp7 act 6.2 and FXN GAA850 act 5.3.
Screening COc1ccc(S(=O)(=O)NCc2ccc(C(=O)NCCN(C)Cc3ccccc3)cc2)cc1 returned FXN GAA850 act -0.5.
For Cc1ccc(NC(=O)c2ccc([N+](=O)[O-])o2)cc1C the results were proCasp3 act 12.4, pCIP destab -11.4, Hep lipid drop 12.4, Rce1 inh inactive, proCasp7 act 1.0, FXN GAA850 act 7.7*, GAA30 counter 56.1* and FXN GAA850 conf 35.0*.
Screening Cc1[nH]c2ccccc2c1C(=O)/C=C/c1ccccc1Cl returned proCasp3 act -4.7, pCIP destab 8.1, Hep lipid drop -21.6, Rce1 inh inactive, proCasp7 act 3.1, FXN GAA850 act 7.7*, GAA30 counter 117.4* and FXN GAA850 conf 43.6*.
Screening Cc1nc2c(-c3ccccc3)cnn2c(N2CCOCC2)c1C returned proCasp3 act 0.2, pCIP destab 6.2, Hep lipid drop 1.4, Rce1 inh inactive, proCasp7 act 3.0, FXN GAA850 act 8.3*, GAA30 counter 127.0* and FXN GAA850 conf 43.7*.
For COc1cc(C(=O)Oc2c(CN3CCOCC3)cc(Cl)c3cccnc23)cc(OC)c1OC the results were proCasp3 act 1.1, pCIP destab -8.1, Rce1 inh inactive, proCasp7 act -6.0, FXN GAA850 act 18.1*, GAA30 counter -27.0 and FXN GAA850 conf 24.5*.
CN(CC(=O)Nc1cccc(F)c1)C(=O)CCCN1C(=O)c2cccc3cccc(c23)C1=O was read as proCasp3 act 9.6, Rce1 inh inactive, proCasp7 act -5.2, FXN GAA850 act 13.9*, GAA30 counter 29.6* and FXN GAA850 conf 10.7*.
CC1(C)CC(=O)C2=C(C1)c1c(ccc3ccccc13)NC2c1ccc(OCC(=O)O)cc1 (centres undefined) was read as proCasp3 act 0.1, pCIP destab -0.4, Rce1 inh inactive, proCasp7 act 3.6 and FXN GAA850 act -1.4.
For C[C@H]1CN([C@@H](C)CO)C(=O)c2c(c3ccccc3n2C)-c2ccccc2CO[C@H]1CN(C)Cc1cccc(F)c1 the results were FXN GAA850 act 11.9*, GAA30 counter 23.3* and FXN GAA850 conf 9.9*.
O=C(/C=C/c1ccccc1)Nc1ccc(Cl)cn1 was read as pCIP destab -3.0, Hep lipid drop -7.7 and FXN GAA850 act -0.2.
